Screening data (PubChem)
The list is not random: actives were taken first. Their share in the collection is about 1.4%.
m-calpain inh: blocks pig calpain II enzyme activity | purified calpain II, fluorogenic peptide substrate, 30 min | hit rate 0.37% among 220,000 | inhibition, % at 16 µM;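 active = inhibition above about 50%, limit read from the data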
FXIa inh: blocks human coagulation factor XIa protease activity | purified FXIa, Boc-Glu-Ala-Arg-AMC fluorogenic substrate | hit rate 0.14% among 220,000 | P03951 | inhibition, % at 5 µM;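 active = inhibition of at least 40%; inactive = inhibition below 40%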;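 note: fluorescence of freed AMC excited at 355 nm; 0% = enzyme without compound and 100% = no enzyme blank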
KLK5 inh: blocks human kallikrein 5 protease activity; Q9Y337; recombinant hK5, fluorogenic AMC substrate cleavage; inhibition, % at 5 µM; hit rate 0.59% among 210,000;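 active = inhibition of 40% or more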;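 note: 0% = enzyme controls without compound and 100% = no-enzyme blanks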
FXIIa inh: blocks human coagulation factor XIIa protease activity. purified FXIIa, Boc-QGR-AMC fluorogenic substrate, 2 h. P00748. inhibition, % at 5 µM. hit rate 0.3% among 220,000; in the data active = inhibition above about 40%;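 note: 0% = enzyme with no compound and 100% = blank without enzyme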
Thrombin inh: inhibitors of human thrombin; alpha-thrombin, Boc-VPR-AMC fluorogenic substrate cleavage; inhibition, % at 5 µM; hit rate 0.26% among 220,000;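 active = inhibition at or above 40%; inactive = inhibition below 40%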;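 note: 0% = enzyme with no compound and 100% = wells without enzyme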
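Test system: human alpha-thrombin; medium: pH 7.5 Tris-saline with Tween 20; times: reaction at room temperature; signal: AMC fluorescence at 355 nm excitation and 460 nm emission; also added: Boc-VPR-AMC substrate, 15 µM final; dosing: one concentration per compound, 5 µM, with 0.2% DMSO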
Furin inh: human furin inhibition; P09958; purified furin, fluorogenic substrate cleavage; inhibition, % at 20 µM or 30 µM; hit rate 0.061% among 220,000; in the data active = inhibition above about 25%
Target sequence (P09958 108-714 limits assumed): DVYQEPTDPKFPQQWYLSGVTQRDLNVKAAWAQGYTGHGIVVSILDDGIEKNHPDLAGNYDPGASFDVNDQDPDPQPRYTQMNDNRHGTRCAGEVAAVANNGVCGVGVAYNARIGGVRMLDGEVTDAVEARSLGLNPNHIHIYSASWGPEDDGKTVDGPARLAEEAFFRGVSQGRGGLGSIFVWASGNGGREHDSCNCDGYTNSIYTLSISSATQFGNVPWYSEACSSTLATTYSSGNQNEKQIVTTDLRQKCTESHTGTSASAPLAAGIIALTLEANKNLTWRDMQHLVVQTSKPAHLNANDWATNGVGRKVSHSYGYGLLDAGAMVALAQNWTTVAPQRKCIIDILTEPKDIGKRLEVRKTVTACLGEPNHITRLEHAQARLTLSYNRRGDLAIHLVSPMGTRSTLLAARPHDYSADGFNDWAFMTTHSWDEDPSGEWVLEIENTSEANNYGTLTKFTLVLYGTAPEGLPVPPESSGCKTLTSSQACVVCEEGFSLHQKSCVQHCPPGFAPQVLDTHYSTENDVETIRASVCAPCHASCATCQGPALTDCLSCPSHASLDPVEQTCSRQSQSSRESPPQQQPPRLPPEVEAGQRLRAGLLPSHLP
Active calls of the source: *; i = inactive; . = no result shown.

SMILES | m-calpain inh | FXIa inh | KLK5 inh | FXIIa inh | Thrombin inh | Furin inh
Cc1ccc(NCC(=O)N=Nc2c(O)[nH]c3ccc([N+](=O)[O-])cc23)cc1 | 7 | 2 | -1 | 3 | -6 | -2
Oc1ccc(/C=N/Nc2nc(-c3cccnc3)nc3ccccc23)c(O)c1 | 8 | 42* | 40 | 25 | 7 | -2
CCc1ccc(NC(=S)N(Cc2cccc(Br)c2)CC2CCC(C(=O)O)CC2)cc1 (centres undefined) | -27 | 25 | 65* | 23 | 9 | -2
COC(=O)CCSCC(=O)Nc1ccc(S(=O)(=O)N2CCOCC2)cc1OC | -4 | -7 | -3 | -1 | -7 | -8
COc1ccc(N2C(=O)C(Cl)=C(N3CCCC(C)C3)C2=O)cc1 (centres undefined) | 41 | 44* | 2 | 57* | 4 | 3
c1ccc(-n2nnnc2Cc2nnnn2-c2ccccc2)cc1 | 9 | 25 | 73* | 30 | 2 | -10
CCc1nccn1S(=O)(=O)c1ccc(OC)c(OC)c1 | 6 | -2 | 0 | 6 | -5 | -26
Cc1ccccc1N1C(=S)NC2c3ccccc3OC1(C)C2C(=O)N(C)C (centres undefined) | -13 | -1 | -16 | -1 | 2 | -27
Cc1cc(=O)oc2cc(OCC(=O)NCc3ccco3)ccc12 | 14 | 3 | 42* | 14 | 19 | -28
CCN(CCn1cccn1)C(=O)CCc1nnc(C2CCCCC2)o1 | -12 | -4 | -3 | 1 | -8 | -17
CCCCn1c(SCC(=O)NC2CC(C)(C)NC(C)(C)C2)nc2cc(S(N)(=O)=O)ccc21 | -3 | -6 | -5 | -2 | -6 | -18
O=C(NN=C1CCCC1)c1ccc([N+](=O)[O-])cc1 | -31 | 0 | 1 | 8 | -8 | -5
O=C(O)CC1SC(N/N=C/c2ccc(Br)cc2)NC1=O (centres undefined) | 26 | -1 | -1 | 3 | -4 | -24
Cc1cc(C(=O)CSc2nnnn2C)c(C)n1-c1cccc(F)c1 | 2 | 14 | 34 | 23 | 49* | -12
CN(Cc1ccon1)Cc1cn(C)nc1-c1cccc(Cl)c1 | 15 | 31 | 58* | 23 | 23 | 7
COc1ccc(S(=O)(=O)n2nc(-c3ccc(Cl)cc3)cc2N)cc1OC | 32 | -4 | 48* | 7 | 4 | -5
O=C(c1cccs1)N(c1ccc(Cl)cc1)C1C=CS(=O)(=O)C1 (centres undefined) | 4 | -3 | 0 | . | -2 | -7
Cc1ccc(S(=O)(=O)N2CCN(CC(=O)N/N=C\c3ccccn3)CC2)cc1 | 13 | -4 | 2 | 9 | 20 | -4
COc1cc(S(=O)(=O)N2CCN=C2c2ccccc2)ccc1F | 38 | -8 | -3 | 12 | 3 | -7
CCOC(=O)CSC1=C(C#N)C(c2ccc(Cl)cc2)CC(=O)N1 (centres undefined) | 1 | 6 | 45* | 34 | 14 | -22
O=[N+]([O-])c1ccc(C(O)C23CN4CN(CN(C4)C2)C3)cc1 (centres undefined) | 14 | 2 | 4 | 11 | -1 | -22
CC(C)n1c(O)c(N=NC(=O)CNC(=O)CCc2ccccc2)c2ccccc21 | 66* | -2 | -2 | 4 | -9 | 2
CC(=O)c1ccc(Nc2cc(C)nc3c(C)cc(C)cc23)cc1 | 21 | 26 | 44* | 31 | 11 | 7
CCN(CC)CCN1C(=O)c2ccccc2NC1c1ccccc1F (centres undefined) | i | 13 | 41* | 16 | 25 | -20
O=C(Nc1ccc2c(c1)OCO2)c1ccc2c(c1)OCO2 | 13 | -6 | -7 | 9 | -6 | -16
SMILES | m-calpain inh | FXIa inh | KLK5 inh | FXIIa inh | Thrombin inh | Furin inh
Cn1c(CNC(=O)Nc2ccccc2Cl)nnc1SCc1ccccc1 | 12 | 18 | 43* | 17 | 25 | -11
Cc1cc2nnc(SCC(=O)N3CCOCC3)n2c2ccccc12 | -16 | 0 | 9 | 10 | 0 | -30
CCCc1nc(SCC(=O)N2CCCc3ccccc32)c2c(=O)n(C)c(=O)n(C)c2n1 | 62* | -5 | 0 | 7 | -6 | -7
Cc1[nH]n(-c2ccc(C(=O)O)cc2)c(=O)c1CCO | 58* | -2 | -3 | 13 | -4 | -29
O=C(Nc1cnn(Cc2ccc(F)cc2)c1)c1cc2nc(-c3ccco3)cc(C(F)(F)F)n2n1 | 91* | -10 | -17 | -4 | -10 | -25
Cn1c(SCC(=O)NC2CCCC2)nnc1-c1ccc(S(=O)(=O)N2CCOCC2)cc1 | -5 | -12 | -14 | -3 | 45* | -20
CCOCCCNc1ccc(N2C(=O)C3CCCCC3C2=O)cc1[N+](=O)[O-] (centres undefined) | 59* | 7 | 2 | 13 | -8 | -22
COc1ccc(C(=O)NCc2ccccn2)cc1[N+](=O)[O-] | 21 | -5 | -9 | -5 | -5 | -2
O=C1c2ccccc2C(=O)N1CCCC(=O)N1CCCc2ccccc21 | 57* | 7 | -1 | 15 | 4 | -25
COc1ccc(NC(=O)Cc2coc3ccc4ccccc4c23)cc1S(=O)(=O)N1CCOCC1 | -32 | 3 | -20 | -2 | -11 | -14
COC(=O)NCC(c1ccco1)N1CCN(c2ccc(F)cc2)CC1 (centres undefined) | 10 | 0 | 43* | -2 | 27 | -14
CCCCCCCOC(=O)C1=C(C)Nc2ncnn2C1c1cccs1 (centres undefined) | -10 | 3 | 3 | 15 | 4 | -17
CCS(=O)(=O)c1ccc(S(=O)(=O)CC)s1 | 52* | -4 | -18 | 4 | 7 | -19
O=C(c1cc2cc([N+](=O)[O-])ccc2s1)N1CCCCC1 | 55* | -6 | -11 | 3 | 4 | -8
c1ccc(Cn2nnc3c(NCCN4CCOCC4)ncnc32)cc1 | 18 | 22 | 20 | 13 | 31 | -17
CN(CC(=O)Nc1ccc(C#N)cc1)Cc1ccc(Cl)cc1 | 25 | 3 | 1 | 7 | 4 | -11
CCOc1ccc(NS(=O)(=O)c2ccc(NC(=S)NC(=O)CC(C)C)cc2)cc1 | 52* | -14 | -21 | 3 | -2 | 3
CCOc1ccc(C2CC(=O)N(Nc3ccc([N+](=O)[O-])cc3[N+](=O)[O-])C2=O)cc1 (centres undefined) | 19 | 15 | 21 | 18 | 45* | 2
Cc1ccc(CN(C)C(=O)CC2C(=O)NCCN2CC2CCCCC2)cc1 (centres undefined) | -27 | -2 | . | 5 | 1 | -12
COc1ccc(NC(=O)CN2CCN(c3nc(-c4cccc(OC)c4)cs3)CC2)cc1 | 11 | 1 | -16 | 11 | -7 | -15
CN(C(=O)c1ccncc1)c1nnc(-c2cccnc2)s1 | 3 | -7 | -17 | -2 | -8 | -8
COc1ccccc1C(=O)n1nc(-c2cccnc2)nc1NCc1ccccc1 | -2 | 15 | 0 | 3 | . | -14
